Assay results gathered from unrelated publications.
Target: Serine/threonine-protein kinase SIK3 (SIK3, Homo sapiens, UniProt Q9Y2K2)

CCCCC(=O)Nc1ccc(-c2ccc3ncn(CCC)c(=O)c3c2)cn1
remaining binding (binding, competition with immobilised ligand; 0.5 µM): 100%

CN1CCN(C(=O)c2ccc(NC(=O)Nc3ccc(N(C)c4ccnc(Nc5ccc(CS(C)(=O)=O)cc5)n4)cc3)cc2)CC1
remaining binding (binding, competition with immobilised ligand; 1 µM): 86%

CO[C@@H]1[C@H](N(C)C(=O)c2ccccc2)C[C@H]2O[C@]1(C)n1c3ccccc3c3c4c(c5c6ccccc6n2c5c31)C(=O)NC4
inhibition (enzyme activity, inhibitor; 1 µM): 79%

C1=C/COCc2cc(ccc2OCCN2CCCC2)Nc2nccc(n2)-c2cccc(c2)COC/1
remaining signal (cell-free assay; 0.1 µM): 83%

Cc1cc(O)c(-c2ccc([C@@H](C)CN(C)C)cc2)c2c1[nH]c(=O)c1sccc12
inhibition (enzyme activity, inhibitor; 0.1 µM): -11.2%

C=CC(=O)N1CCC([C@@H]2CCNc3c(C(N)=O)c(-c4ccc(Oc5ccccc5)cc4)nn32)CC1
inhibition (enzyme activity, inhibitor; 1 µM): 9%

CC(C)S(=O)(=O)c1ccc2nccc(Nc3ccc4sc(C5CCCC5)nc4c3)c2c1
activity vs control (enzyme activity, inhibitor; 1 µM): 104%

Cc1ccc(NC(=O)c2ccnc(C(F)(F)F)c2)cc1-c1cc(OCCO)nc(N2CCOCC2)c1
remaining binding (binding, competition with immobilised ligand; 1 µM): 86%

C#Cc1cc(-c2cc(Nc3nc(N[C@@H](C)c4ccc(F)cn4)ncc3Cl)n[nH]2)ccc1C=O
inhibition (enzyme activity, inhibitor; 0.2 µM): 31.1%
